Substrate in data set [1]: CSc1nc2c(N)ncnc2n1[C@@H]1O[C@H](COP(=O)(O)OP(=O)(O)OP(=O)(O)O)[C@@H](O)[C@H]1O
Put plainly: (§1) Activity of Sprague-Dawley rat liver adenylate kinase 3 by Lineweaver-Burk plot analysis relative to ATP. A digest of the protocol: (§2)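 Substrate kinetics in a pyruvate kinase/lactate dehydrogenase-coupled assay: 0.1 M Tris-HCl pH 7.6, 2 mM MgSO4, 0.12 M KCl, 0.3 mM PEP, 0.38 mM NADH, 0.25 mM AMP. A340 change over 5 min at 23 °C. Derivatives screened first at ca. 0.8 mM. Five or more substrate levels; KM and Vmax (relative to ATP) taken from linear Lineweaver-Burk plots.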

Substrate in data set [2]: Nc1ncnc2c1ncn2[C@@H]1O[C@H](COP(=O)(O)OP(=O)(O)OP(=O)(O)O)[C@@H](O)[C@H]1O
Described as §1. A digest of the protocol: as §2

Substrate in data set [3]: O=C(CI)NCCCCCNc1ncnc2c1ncn2[C@@H]1O[C@H](COP(=O)(O)OP(=O)(O)OP(=O)(O)O)[C@@H](O)[C@H]1O
The data set is described as §1. A digest of the protocol: as §2

Substrate in data set [4]: Nc1ncnc2c1nc(SCCO)n2[C@@H]1O[C@H](COP(=O)(O)OP(=O)(O)OP(=O)(O)O)[C@@H](O)[C@H]1O
The data set is described as §1. The essentials:
as §2

Substrate in data set [5]: CCCSc1nc2c(N)ncnc2n1[C@@H]1O[C@H](COP(=O)(O)OP(=O)(O)OP(=O)(O)O)[C@@H](O)[C@H]1O
The description is as §1. The essentials:
as §2

Substrate in data set [6]: CCSc1nc2c(N)ncnc2n1[C@@H]1O[C@H](COP(=O)(O)OP(=O)(O)OP(=O)(O)O)[C@@H](O)[C@H]1O
Described as §1. A digest of the protocol: as §2

Substrate in data set [7]: CSc1nc2c(N)ncnc2n1[C@@H]1O[C@H](COP(=O)(O)OP(=O)(O)OP(=O)(O)O)[C@@H](O)[C@H]1O
Briefly: (§3) Activity of Sprague-Dawley rat liver adenylate kinase 3 by Lineweaver-Burk plot analysis. The essentials: as §2

Substrate in data set [8]: Nc1ncnc2c1ncn2[C@@H]1O[C@H](COP(=O)(O)OP(=O)(O)OP(=O)(O)O)[C@@H](O)[C@H]1O
Described as §3. The essentials:
as §2

Substrate in data set [9]: O=C(CI)NCCCCCNc1ncnc2c1ncn2[C@@H]1O[C@H](COP(=O)(O)OP(=O)(O)OP(=O)(O)O)[C@@H](O)[C@H]1O
The description is as §3. The essentials:
as §2

Substrate in data set [10]: Nc1ncnc2c1nc(SCCO)n2[C@@H]1O[C@H](COP(=O)(O)OP(=O)(O)OP(=O)(O)O)[C@@H](O)[C@H]1O
The data set is described as §3. The essentials: as §2

Substrate in data set [11]: CCCSc1nc2c(N)ncnc2n1[C@@H]1O[C@H](COP(=O)(O)OP(=O)(O)OP(=O)(O)O)[C@@H](O)[C@H]1O
The data set is described as §3. The essentials:
as §2

Substrate in data set [12]: CCSc1nc2c(N)ncnc2n1[C@@H]1O[C@H](COP(=O)(O)OP(=O)(O)OP(=O)(O)O)[C@@H](O)[C@H]1O
Described as §3. A digest of the protocol:
as §2

Substrate in data set [13]: CSc1nc2c(N)ncnc2n1[C@@H]1O[C@H](COP(=O)(O)OP(=O)(O)OP(=O)(O)O)[C@@H](O)[C@H]1O
Briefly: (§4) Activity of Sprague-Dawley rat muscle adenylate kinase by Lineweaver-Burk plot analysis relative to ATP. A digest of the protocol: as §2

Substrate in data set [14]: Nc1ncnc2c1ncn2[C@@H]1O[C@H](COP(=O)(O)OP(=O)(O)OP(=O)(O)O)[C@@H](O)[C@H]1O
The data set is described as §4. The essentials: as §2

Substrate in data set [15]: O=C(CI)NCCCCCNc1ncnc2c1ncn2[C@@H]1O[C@H](COP(=O)(O)OP(=O)(O)OP(=O)(O)O)[C@@H](O)[C@H]1O
The data set is described as §4. A digest of the protocol: as §2

Substrate in data set [16]: CCCSc1nc2c(N)ncnc2n1[C@@H]1O[C@H](COP(=O)(O)OP(=O)(O)OP(=O)(O)O)[C@@H](O)[C@H]1O
The data set is described as §4. The essentials: as §2

Substrate in data set [17]: Nc1ncnc2c1ncn2[C@@H]1O[C@H](COP(=O)(O)OP(=O)(O)OP(=O)(O)O)[C@@H](O)[C@H]1O
The conditions noted are these: Rattus norvegicus; Sprague-Dawley.

B1: GTP:AMP phosphotransferase AK3, mitochondrial (Rattus norvegicus), P29411 (protein)
chain: MGASGRLLRAVIMGAPGSGKGTGSSRITKHFELKHLSSGDLLRQNMLQGTEIAVLAKSFIDQGKLIPDDDMTRLALHELKNLTQCSWLLDGFPRTLPQAEALDRVYQIDTVINLNVPFEVIKLRLTARWIHPASGRVYNIEFNPPKTVGIDDLTGEPLIQREDDKPETVIKRLKAYEAQTEPVLQYYQKKGVLETFSGTETNKIRPHVYSFLQMKVPETIQKASVTP
For B1, the Vmax in data set [1] was 8.3%; in data set [2], 100%; in data set [3] it was 8.9%; in data set [4], 12.5%; in data set [5] it was 10.4%; in data set [6], 11.4%. The Km in [7] amounted to 150 µM; in data set [8], 90 µM; in data set [9], 400 µM; in data set [10], 120 µM; in data set [11], 40 µM; in [12], 70 µM.

B2: Adenylate kinase isoenzyme 1 (Rattus norvegicus), P39069 (protein)
chain: MEDKLKKAKIIFVVGGPGSGKGTQCEKIVQKYGYTHLSTGDLLRAEVSSGSSRGKMLSSIMEKGELVPLETVLDMLRDAMLAKVDSSNGFLIDGYPREVKQGEEFERKIAQPTLLLYVDAGPETMTQRLLKRGETSGRVDDNEETIKKRLETYYKATEPVISFYDKRGIVRKVNAEGSVDTVFSQVCTYLDSLK
Regarding B2, the Vmax in data set [13] is 0%; in data set [14], 100%; in data set [15], 0%; in [16] it was 0%. The Km in [17] was found to be 650 µM.

By Km is commonly meant the concentration of substrate that gives half-maximal velocity.

These data come from ChEMBL document CHEMBL3244193, “Design of species- or isozyme-specific enzyme inhibitors. 3. Species and isozymic differences between mammalian and bacterial adenylate kinases in substituent tolerance in an enzyme-substrate complex” (J Med Chem, 1979).
